# Results from different studies.
# Each line is one published result; the experiments were not run side by side.
# CDK2: Cyclin-dependent kinase 2 (CDK2, Homo sapiens, UniProt P24941)
# PRKD3: Serine/threonine-protein kinase D3 (PRKD3, Homo sapiens, UniProt O94806)
SMILES,target,test,system,setting,quantity,value
Cc1cc(S(=O)(=O)NC2CC(N3CCN(CC4CCN(c5cccc6c5n(C)c(=O)n6C5CCC(=O)NC5=O)CC4)C4(CC4)C3)C2)ccc1Nc1ncc(C(F)(F)F)c(N2CCC[C@](C)(O)C2)n1 (some centres unmarked),CDK2,"protein level, degrader, western blot",MKN-1,,Dmax,92%
C1=C/COCc2cc(ccc2OCCN2CCCC2)Nc2nccc(n2)-c2cccc(c2)COC/1,PRKD3,binding,,0.1 µM,remaining binding,89%
Cc1cc(O)c(-c2ccc([C@@H](C)CN(C)C)cc2)c2c1[nH]c(=O)c1sccc12,"Mitogen-activated protein kinase 6 (MAPK6, Homo sapiens, UniProt Q16659)","enzyme activity, inhibitor",,0.1 µM,inhibition,2.75%
C[C@]1(O)CCCN(c2nc(Nc3ccc(S(=O)(=O)N[C@H]4CC[C@H](CN5CCN(c6ccc(C7CCC(=O)NC7=O)cc6F)CC5)CC4)cc3F)ncc2C(F)(F)F)C1 (some centres unmarked),CDK2,"protein level, degrader, western blot",TOV21G,,Dmax,95%
C#Cc1cc(-c2cc(Nc3nc(N[C@@H](C)c4ccc(F)cn4)ncc3Cl)n[nH]2)ccc1C=O,PRKD3,"enzyme activity, inhibitor",,0.2 µM,inhibition,4.02%
Cc1cc(=O)oc2cc(NC(=O)[C@H](CCCN=C(N)N)NC(=O)[C@H](CCCN=C(N)N)NC(=O)OCc3ccccc3)ccc12,"Cathepsin B (CTSB, Homo sapiens, UniProt P07858)","enzyme activity, substrate, fluorescence",,pH 7.5,Km,468 µM
CCCCC(=O)Nc1ccc(-c2ccc3ncn(CCC)c(=O)c3c2)cn1,"Serine/threonine-protein kinase TNNI3K (TNNI3K, Homo sapiens, UniProt Q59H18)","binding, competition with immobilised ligand",,0.5 µM,remaining binding,91%
NC/C(=C\F)COc1cccc(Cn2c(=S)[nH]c(=O)c3[nH]cnc32)c1,"Alpha-1A adrenergic receptor (Adra1a, Rattus norvegicus, UniProt P43140)","ligand displacement, radioligand",,10 µM,inhibition,< 50%
